Consider three compounds from publication PMC12078793 (Nature Communications, 2025).

Bounds are passed on as bounds.

Data set [1] can be described thus: Blood PTH analog concentrations. Type of data set: in vivo. The note with it: female, CD-1, mouse, serum, sc, 10 nmol/kg.
A further data set deals with T1, pHL2-hPTH1R (Homo sapiens, UniProt Q03431).
T1 sequence (Q03431 106-593 limits assumed): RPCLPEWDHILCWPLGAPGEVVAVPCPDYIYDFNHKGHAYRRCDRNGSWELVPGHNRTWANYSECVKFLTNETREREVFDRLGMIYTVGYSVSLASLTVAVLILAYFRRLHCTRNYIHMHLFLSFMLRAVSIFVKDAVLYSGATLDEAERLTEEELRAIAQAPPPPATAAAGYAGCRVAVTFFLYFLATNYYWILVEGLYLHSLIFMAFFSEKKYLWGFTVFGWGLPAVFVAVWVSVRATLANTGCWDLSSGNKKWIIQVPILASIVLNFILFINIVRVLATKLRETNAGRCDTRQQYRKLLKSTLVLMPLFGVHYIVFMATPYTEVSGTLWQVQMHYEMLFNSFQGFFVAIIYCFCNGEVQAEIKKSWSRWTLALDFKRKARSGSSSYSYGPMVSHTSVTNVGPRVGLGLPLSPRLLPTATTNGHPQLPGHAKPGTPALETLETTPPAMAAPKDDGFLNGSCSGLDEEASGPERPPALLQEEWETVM
Nature of the data set: Receptor internalization in GPG-10 cells. Type of data set: cell-based. The note with it: 1x10-8 to 1x10-5 M, fluorescence ratio 485/405, n = 3. A digest of the protocol: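 Assay used HEK293 cells stably expressing glosensor plus hPTH1R with pHluorin2 inserted in the ECD E2 region. Confluent monolayers were rinsed with HBSS (0.1% BSA, 10 mM HEPES, pH 7.4), and baseline was recorded for 10 min: 535 nm emission with alternating 485/405 nm excitation at 1-min cycles. Ligand was then added and reading continued for 90 min. The AUC of the 485/405 ratio vs time was taken at each concentration.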

Data set [2] addresses bovine serum albumin (bovine) (UniProt P02769). Nature of the data set: BLI.

bovine serum albumin (bovine), sequence (P02769 25-607): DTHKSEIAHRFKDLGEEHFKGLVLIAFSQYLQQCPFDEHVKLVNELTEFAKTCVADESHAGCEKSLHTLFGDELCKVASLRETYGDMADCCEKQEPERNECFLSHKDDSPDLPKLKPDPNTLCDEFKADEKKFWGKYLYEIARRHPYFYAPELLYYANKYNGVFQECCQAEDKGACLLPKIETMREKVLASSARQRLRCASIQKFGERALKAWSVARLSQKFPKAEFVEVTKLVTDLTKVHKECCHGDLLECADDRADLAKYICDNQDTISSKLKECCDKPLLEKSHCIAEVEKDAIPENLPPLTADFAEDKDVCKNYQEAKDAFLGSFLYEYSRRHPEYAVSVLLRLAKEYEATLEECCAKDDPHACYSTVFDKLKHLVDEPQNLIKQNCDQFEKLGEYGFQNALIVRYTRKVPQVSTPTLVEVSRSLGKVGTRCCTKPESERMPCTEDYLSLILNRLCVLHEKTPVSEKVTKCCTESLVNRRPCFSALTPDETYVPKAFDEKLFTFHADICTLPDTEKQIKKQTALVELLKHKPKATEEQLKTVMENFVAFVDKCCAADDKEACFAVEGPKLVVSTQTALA

Compound `CC[C@H](C)[C@H](NC(=O)[C@H](CCC(=O)O)NC(=O)[C@H](CO)NC(=O)[C@@H](NC(=O)[C@@H](N)CO)C(C)C)C(=O)N[C@@H](CCC(N)=O)C(=O)N[C@@H](CC(C)C)C(=O)N[C@@H](CCSC)C(=O)N[C@@H](Cc1cnc[nH]1)C(=O)N[C@@H](CC(N)=O)C(=O)N[C@@H](CC(C)C)C(=O)NCC(=O)N[C@@H](CCCCN)C(=O)N[C@@H](Cc1cnc[nH]1)C(=O)N[C@@H](CC(C)C)C(=O)N[C@@H](CC(N)=O)C(=O)N[C@@H](CO)C(=O)N[C@@H](CCSC)C(=O)N[C@@H](CCC(=O)O)C(=O)N[C@@H](CCCNC(=N)N)C(=O)N[C@H](C(=O)N[C@@H](CCC(=O)O)C(=O)N[C@@H](Cc1c[nH]c2ccccc12)C(=O)N[C@@H](CC(C)C)C(=O)N[C@@H](CCCNC(=N)N)C(=O)N[C@@H](CCCCN)C(=O)N[C@@H](CCCCN)C(=O)N[C@@H](CC(C)C)C(=O)N[C@@H](CCC(N)=O)C(=O)N[C@@H](CC(=O)O)C(=O)N[C@H](C(=O)N[C@@H](Cc1cnc[nH]1)C(=O)N[C@@H](CC(N)=O)C(=O)N[C@@H](Cc1ccccc1)C(N)=O)C(C)C)C(C)C` [PTH(1-34)] showed a half-life in data set [1] of 18 min.

With L11,dW12,W23,Y36-PTHrP(7-36), the “PHL2-PTH1R internalization into acidic compartments” value on pHL2-hPTH1R is on record as “did not induce internalization”.

As for Palm-M-PTH(1-14) (peptide), in data set [2], the fold lower estimated KD than the non-lipidated counterpart M-PTH(1-14) was greater than 3 fold.
